Screening data as filed in PubChem BioAssay.
Sampled rows, rich in hits. Any-hit rate of the full collection: about 3.7%.
NPY-Y1 antag: blocks the human neuropeptide Y Y1 receptor | P25929 | HEK293-CNG Y1 cells, membrane potential fluorescence; NPY at EC95, then isoproterenol | inhibition, % at 3.6 µM | 200,000 tested, 1% active | AID 1040;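 active means inhibition above the campaign mean inhibition of all tested compounds plus 3 SD, cut at about 20% in these data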;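 further: 0% = DMSO wells given NPY plus isoproterenol and 100% = isoproterenol alone without NPY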
Target sequence (P25929 whole entry, looked up): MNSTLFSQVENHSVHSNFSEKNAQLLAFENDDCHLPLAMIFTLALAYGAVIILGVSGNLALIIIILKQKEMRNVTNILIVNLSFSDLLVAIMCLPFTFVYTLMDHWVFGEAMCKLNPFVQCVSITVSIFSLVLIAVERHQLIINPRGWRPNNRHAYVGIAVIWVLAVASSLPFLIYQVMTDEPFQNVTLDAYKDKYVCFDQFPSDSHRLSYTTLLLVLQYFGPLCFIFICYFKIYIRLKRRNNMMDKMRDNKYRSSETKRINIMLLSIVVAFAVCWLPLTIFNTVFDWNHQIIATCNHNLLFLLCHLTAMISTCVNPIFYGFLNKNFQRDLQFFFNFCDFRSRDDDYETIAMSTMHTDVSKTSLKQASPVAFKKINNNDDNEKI
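Assay system: HEK293 cells with Y1 receptor plus CNG channel | Probe or stimulus: NPY (25 nM), isoproterenol (1 µM), Ro 20-1724 (25 µM) | Timing: Compound incubation 1 h at room temperature, readout 45 min post-stimulation | Measured by: Membrane-potential fluorescent dye readout | Benchmarks: High control isoproterenol alone, low control NPY with isoproterenol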
NPY1 pot ag: potentiates or activates human NPY-Y1 receptor. P25929. NPY-Y1 expressing cells, potentiator/agonist activation. activation, % at 3.6 µM. 220,000 tested, 0.37% active. AID 1304; in the data active means activation above about 33%, passing the limit was not always enough;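 further: cells stimulated with NPY at EC10 then isoproterenol at EC100; 0% = low agonist plus stimulus and 100% = saturating agonist plus stimulus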
NPY Y2 blocker: antagonists of human neuropeptide Y receptor Y2; inhibition, % at 2.7 µM; 140,000 tested, 0.99% active; NPY-Y2 expressing cells, antagonist mode; AID 793; in the data active means inhibition above about 17%;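 further: 0% = vehicle with agonist challenge and 100% = reference antagonist with challenge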
Target sequence (P49146 whole entry, looked up): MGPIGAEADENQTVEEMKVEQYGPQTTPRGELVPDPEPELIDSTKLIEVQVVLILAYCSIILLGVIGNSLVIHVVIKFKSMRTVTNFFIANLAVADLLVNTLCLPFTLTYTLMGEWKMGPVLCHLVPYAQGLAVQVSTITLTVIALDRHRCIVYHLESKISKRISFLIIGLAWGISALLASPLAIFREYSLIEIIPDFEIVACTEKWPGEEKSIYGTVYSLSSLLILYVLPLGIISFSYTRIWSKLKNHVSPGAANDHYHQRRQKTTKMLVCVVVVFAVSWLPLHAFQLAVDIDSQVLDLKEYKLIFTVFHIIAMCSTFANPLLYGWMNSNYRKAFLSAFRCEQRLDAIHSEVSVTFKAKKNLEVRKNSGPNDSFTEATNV
Cl transport mod: KCC2 (human) Cl- transport modulation; AID 1456; B-score of Tl+ flux slope (higher = more flux/activation; lower = inhibition) at 10 µM; Q9H2X9; KCC2 cells, thallium flux FluoZin-2 fluorescence; 190,000 tested, 2.2% active;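 active means thallium flux slope and its plate-corrected score both differing from the plate sample mean at a set confidence after two filtering rounds, in either direction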;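 further: slope of fluorescence scaled to starting intensity during 10 to 20 s after thallium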
Furin inhibitor: inhibitors of human furin | AID 463115 | inhibition, % at 20 µM or 30 µM | P09958 | purified furin, fluorogenic substrate cleavage | 220,000 tested, 0.061% active; in the data active means inhibition above about 25%
NPY-Y2 PAM-ag: human NPY-Y2 potentiation or agonism, primary screen | P49146 | cells expressing NPY-Y2, potentiator/agonist read-out | activation, % at 3.6 µM | 220,000 tested, 0.45% active; in the data active means activation above about 27%;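 further: cells stimulated with NPY near EC25 plus isoproterenol at EC100; 0% = vehicle plus submaximal agonist and 100% = vehicle plus saturating agonist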
KCC2 sec1: KCC2 (human) modulation, secondary assay; 3,700 tested, 15% active; normalised thallium flux (F/F0 slope) at 10 µM; shares compounds with Cl transport mod; HEK293-KCC2, thallium flux, FluoZin2 fluorescence; active compounds read high; AID 1713;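 active means thallium flux slope above the same plate's solvent-only control mean plus 3 SD; inconclusive means the two replicate wells disagree; inactive means no significant difference from solvent-only control wells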
KCC2 bumet counter: thallium flux despite bumetanide block in KCC2 cells, secondary assay 3 | shares compounds with Cl transport mod | HEK293-KCC2 + bumetanide/ouabain, thallium flux FluoZin2; active compounds read high | normalized thallium flux at 10 µM | 3,700 tested, 49% active | AID 1714;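 active means thallium entry rate above the same plate's blocked-transporter control wells by more than 3 SD; inconclusive means the two repeat wells disagree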;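 further: raw slope of fluorescence over initial fluorescence between 10 and 20 s after thallium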
KCC2 sec2: confirmation of human KCC2 transport modulators; shares compounds with Cl transport mod; AID 1715; 3,700 tested, 23% active; HEK293-KCC2, thallium flux FluoZin2 fluorescence; actives lie on both sides; F/F0 rise rate, 10–20 s post-thallium; normalized thallium flux at 10 µM;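 active means thallium flux slope more than 3 SD above or below the plate's solvent-only control mean, mostly below; inconclusive means the two repeat wells disagreed; inactive means no significant shift from solvent-only controls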;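 further: raw slope with 0.1% DMSO as baseline and bumetanide as block control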
HEK counter1: counter-screen for KCC2 modulators: effect in parental HEK293 cells. thallium flux rate (normalised fluorescence) at 10 µM. shares compounds with Cl transport mod. 3,700 tested, 46% active. thallium flux FluoZin2, ouabain; baseline-ratio fluorescence slope, 10–20 s after thallium. AID 1716;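 active means thallium flux rate significantly above the same plate's solvent-only control wells, beyond their mean plus 3 SD; inconclusive means the two replicate wells gave conflicting results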
KCC2 retest ouab: modulates human KCC2 on retest with ouabain. shares compounds with Cl transport mod. HEK293-KCC2, thallium flux FluoZin2 fluorescence; bidirectional: low = inhibitor, high = activator. raw Tl+ flux slope (below DMSO = inhibition, above = activation) at 10 µM. 3,700 tested, 48% active. AID 1717;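 active means thallium flux slope beyond 3 SD from same-plate DMSO control mean in most replicates, usually higher, sometimes lower; inconclusive means repeat tests gave conflicting results; inactive means no significant difference from controls in most replicates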;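 further: slope of initial-normalized fluorescence between seconds 10 and 20 after thallium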
HEK293 Tl flux2: acts in parental HEK cells, second KCC2 counter-screen; shares compounds with Cl transport mod; HEK293 parental, thallium flux FluoZin-2 fluorescence slope; thallium flux slope at 10 µM; 3,700 tested, 33% active; AID 1718;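 active means thallium flux slope above the same plate's solvent-control mean plus 3 SD in both duplicate wells; inconclusive means duplicate wells that disagreed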;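 further: run without ouabain in cells lacking the KCC2 cotransporter; slope of fluorescence scaled to its starting value between 10 and 20 s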
* = called active by the depositor; i = inactive; ? = inconclusive; / = not tested or not shown.

SMILES	NPY-Y1 antag	NPY1 pot ag	NPY Y2 blocker	Cl transport mod	Furin inhibitor	NPY-Y2 PAM-ag	KCC2 sec1	KCC2 bumet counter	KCC2 sec2	HEK counter1	KCC2 retest ouab	HEK293 Tl flux2
Nc1nnnn1/N=C/c1ccccc1OCc1ccc(Cl)cc1	1	-6	5	-0.054	-18	-3	/	/	/	/	/	/
CCCn1nnc(NC(=S)NC(=O)/C=C/c2ccco2)n1	/	0	/	0.027	-16	11	/	/	/	/	/	/
Cn1c(-c2ccc3c(c2)OCO3)cnc1NC(=O)CCC(=O)NCCc1ccccc1	-1	-23	4	-3.7*	-5	-23	0.0077	0.0066	0.03	0.0078	0.019	?
O=C(NCc1ccccc1)C(=O)Nc1nc(-c2ccccc2)cs1	/	-13	/	27*	2	-10	0.021*	0.037*	0.034	0.053*	0.039*	0.016*
CC(C)(C)NC(=O)C(=O)NNC(=O)c1ccccc1	2	8	10	3.7*	-14	6	0.019*	0.034*	0.035	0.017*	0.029	0.012*
Cc1ccsc1C(=O)N1CCCC(C(=O)c2cc(F)ccc2F)C1 (stereo unspecified)	3	1	/	-1.2	-21	-9	/	/	/	/	/	/
CCc1ccc(-n2c(=O)c3c(C)c(C(=O)N(C)C)sc3n(CC(=O)NCc3ccco3)c2=O)cc1	3	-6	1	3.8*	-14	3	0.016	0.0046	0.03	0.0076	0.017	0.01
Clc1cccc(-c2nnc(SCc3nc4ccccc4[nH]3)n2Cc2ccco2)c1	14	-27	4	-1.1	-8	-37	/	/	/	/	/	/
COc1ccc(CN2C(=O)c3ccccc3C2C(=O)NCCc2ccccc2)c(OC)c1 (stereo unspecified)	1	-16	/	-0.99	-9	-14	/	/	/	/	/	/
CC1CCN(c2nc(-c3cccnc3)nc3scc(-c4ccccc4)c23)CC1	1	10	0	0.95	-12	11	/	/	/	/	/	/
CSc1nc(-c2ccccc2)nc(SC)c1C(C)=O	5	-26	11	1.5	-3	0	/	/	/	/	/	/
CCCS(=O)(=O)N1CCCC(C(=O)NCCCN2CCN(c3cccc(Cl)c3)CC2)C1 (stereo unspecified)	2	8	2	0.098	-30	11	/	/	/	/	/	/
COc1cc(OC)c(OC)cc1/C=C/c1cc(C(F)(F)F)[nH]c(=O)n1	-2	-18	/	-4.7*	-19	-11	?	-0.0019*	?	0.003*	0.012*	0.005*
CS(=O)(=O)Nc1cccc(C2=NN(C(=O)c3ccccc3Cl)C(c3ccccc3O)C2)c1 (stereo unspecified)	1	7	-3	0.023	-19	10	/	/	/	/	/	/
CC(/C=C1\SC(=S)N(CCCC(=O)Nc2ccc(C(=O)O)c(O)c2)C1=O)=C\c1ccccc1	5	38	0	-4.7*	-7	14	0.0061	0.0043	0.026	0.0068	0.014*	0.0095
COc1ccc(NC(=O)CSc2nnc(CNC(=O)c3ccco3)o2)c(OC)c1	-1	-23	2	/	-8	-13	0.017	0.0052	0.027	0.0071	0.016	0.01
COc1cc(NC(=O)CSc2nccc(=O)[nH]2)c(C)cc1[N+](=O)[O-]	-1	0	/	-3.4*	-3	-20	0.0067	0.0046	0.03	0.007	0.018	0.0098
CCOC(=O)SC1=N/C(=C\c2ccc(N(C)C)cc2)C(=O)S1	-1	-6	2	19*	-29	5	0.017*	0.021*	0.029	0.013*	0.028*	0.011*
Cc1ccc2c(c1)C1CN(C)CCC1N2C(=S)NC(=O)c1ccc(Br)cc1 (stereo unspecified)	10	-39	/	133*	-18	-38	0.041*	0.11*	?	0.13*	0.085*	0.035*
O=C(Cc1cccs1)Nc1ccc(S(=O)(=O)N2CCCC2)cc1	0	-3	/	-3.7*	-12	-11	0.0077	0.006	0.035	0.004	0.02	0.011
O=C1CCCc2c1nc(-c1ccc([N+](=O)[O-])cc1)n2O	/	7	/	0.65	4	12	/	/	/	/	/	/
CCN(CC)S(=O)(=O)c1ccc(OC)c(NC(=O)C(Cc2ccccc2)N2C(=O)c3ccccc3C2=O)c1 (stereo unspecified)	-2	-31	2	-0.55	-21	-14	/	/	/	/	/	/
Cc1ccc(Cn2c(SCCN3CCCCC3)nc3c2c(=O)n(C)c(=O)n3C)cc1	2	13	4	/	-5	-4	/	/	/	/	/	/
CCc1nnc(NC(=O)CSc2nnc(Cc3ccccc3)o2)s1	-4	-5	1	/	-18	0	0.0072	0.007	0.027	0.0063	?	0.0098
COc1ccc(NC(=O)COC(=O)CCCc2c[nH]c3ccccc23)cc1OC	14	-27	12	-0.91	-29	-32	/	/	/	/	/	/
COc1ccc(-c2coc3cc(O)ccc3c2=O)cc1OC	-1	1	-1	/	-8	-9	/	/	/	/	/	/
O=C(O)CCc1cc(I)c(Oc2ccc(O)c(I)c2)c(I)c1	/	/	/	-4.1*	-25	/	0.007	?	0.025*	0.0069	?	0.01
COc1ccc(NS(=O)(=O)c2ccc(-n3nnc4ccccc43)c([N+](=O)[O-])c2)cc1	-1	32	3	0.97	-11	-5	/	/	/	/	/	/
O=CN1CCN(C(=O)CN2C(=O)c3ccccc3C2=O)CC1	-2	-3	0	6.3*	6	-3	0.0059	?	0.027	0.0081	0.018	0.01
Cc1ccc(N=C2NC(=O)/C(=C/C=C/c3ccco3)S2)cc1	2	-4	5	-0.049	-9	1	/	/	/	/	/	/
